Activity calls are given as the source filed them. The rule behind the calls is not given here.

The nature of series [1]: Drug uptake in heart of SCID mouse xenografted with human RS4:11 cells at 5 mg/kg, iv measured at 6 hrs by LC-MS/MS analysis. Format: ADME, organism-based. The conditions noted are these: in vivo, BLD = below limit of detection. The gist of the method:
(§1)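 Female SCID mice with RS4;11 tumors received a single 5 mg/kg intravenous dose in 20% PCP/80% PBS. Plasma (heparin) and tissues were taken at 1, 3 and 6 h, one mouse per time point in duplicate. Plasma was precipitated with acetonitrile containing internal standard. Tissues were homogenized 5:1 in 20% acetonitrile. Quantified by LC-MS/MS against spiked plasma standards (2–2000 ng/mL); values in ng/ml or ng/g.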
For orientation: Xenograft models place foreign cells or tissue in a host animal.

The test system of series [2] is RS4-11. Description: Antitumor activity against human RS4:11 cells xenografted in SCID mouse assessed tumor regression at 1 to 5 mg/kg, iv administered 3 times per week for 3 weeks. The format is functional, organism-based. The method in brief: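 RS4;11 xenografts: 5×10^6 cells in 50% Matrigel injected subcutaneously on the dorsal side of SCID mice, one tumor per mouse. Randomized to treatment or vehicle at ~100 mm3. Intravenous dosing on several schedules, including 3 times per week for 3 weeks and weekly. Volume = L × W2/2; body weight tracked.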

In series [3] the target is Protein cereblon/Eukaryotic peptide chain release factor GTP-binding subunit ERF3A/Cullin-4A (Homo sapiens) (UniProt Q96SW2+Q13619+P15170). Kind of series: Induction of Cereblon/Cullin 4A-mediated-GSPT1 degradation in human MV4-11 cells at 0.01 to 10 nM after 3 hrs by Western blot analysis. The format is cell-based.
For series [4], the target named is T1, Protein cereblon/Bromodomain-containing protein 3/Cullin-4A (Homo sapiens) (UniProt Q15059+Q96SW2+Q13619). Description: Protac activity at cereblon/cullin 4A/BRD3 in human MV4-11 cells assessed as BRD3 degradation at 10 pM after 3 hrs by Western blot analysis. The format is cell-based. (In general: Immunoblotting shows a protein as a band on a membrane.)
Series [5] has as its target T2, Protein cereblon/Bromodomain-containing protein 4/Cullin-4A (Homo sapiens) (UniProt O60885+Q96SW2+Q13619). Kind of series: Protac activity at cereblon/cullin 4A/BRD4 in human RS4:11 cells assessed as BRD4 degradation at 10 pM after 3 hrs by Western blot analysis. The format is cell-based.
Series [6] deals with T1, Protein cereblon/Bromodomain-containing protein 3/Cullin-4A (Homo sapiens). Kind of series: Protac activity at cereblon/cullin 4A/BRD3 in human RS4:11 cells assessed as BRD3 degradation at 10 pM after 3 hrs by Western blot analysis. Format: cell-based.
The target is the same in series [7]. Description: Protac activity at cereblon/cullin 4A/BRD3 in human RS4:11 cells assessed as BRD3 degradation at 0.5 nM after 3 hrs in presence of neddylation inhibitor MLN4924 by Western blot analysis. The format is cell-based. The gist of the method:
(§2)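 RS4;11 cells were pre-treated for 2 h with DMSO, lenalidomide (10 μM), MLN4924 (1 μM) or MG-132 (20 μM). The degrader was then added at 0.5 nM for 3 h. Lysates were immunoblotted for BRD2, BRD3 and BRD4, with GAPDH as loading control.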

In series [8] the test system is MV4-11. Kind of series: Antitumor activity against human MV4-11 cells xenografted in SCID mouse assessed tumor regression at 1 mg/kg, iv administered 3 times per week for 2 weeks. The format is functional, organism-based. The method in brief: (§3)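 MV4;11 xenografts: 5×10^6 cells in 50% Matrigel injected subcutaneously on the dorsal side of SCID mice, one tumor per mouse. Mice randomized at ~100 mm3. Dosed intravenously three times a week for two weeks. Tumor volume = L × W2/2; body weight monitored.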

In series [9] the test system is Mus musculus. Description: In vivo Protac activity at cereblon/cullin/BRD3 in tumor of human RS4:11 cells xenografted in SCID mouse assessed as reduction in BRD3 protein expression at 1 to 5 mg/kg, iv administered as single dose and measured at 1 to 6 hrs post dose by Western blot analysis. Format: functional, organism-based. The method in brief: (§4)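 SCID mice bearing subcutaneous RS4;11 tumors were given a single intravenous dose of 1 or 5 mg/kg. Tumors were harvested at 1, 6 and 24 h, two mice per time point. Tissue was ground in liquid nitrogen and lysed in CST buffer with protease inhibitors. 20 µg lysate per lane was probed for BRD2, BRD3, BRD4, c-Myc and cleaved PARP, with GAPDH as loading control.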

Series [10] has as its system RS4-11. Description: Induction of apoptosis in human RS4:11 cells at 0.1 nM after 48 hrs by Annexin V/propidium iodine-double staining-based flow cytometry relative to control. The format is functional. The gist of the method: (§5)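 Leukemia cells were treated for 24 h or 48 h at the indicated concentrations. They were then collected, washed in cold PBS and stained with Annexin V and propidium iodide. Apoptotic fraction was measured by flow cytometry.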

Series [11] concerns the target T3, Protein cereblon/Bromodomain-containing protein 2/Cullin-4A (Homo sapiens) (UniProt P25440+Q96SW2+Q13619). Description: Protac activity at cereblon/cullin 4A/BRD2 in human RS4:11 cells assessed as BRD2 degradation at 0.5 nM after 3 hrs in presence of lenalidomide by Western blot analysis. The format is cell-based. The method in brief: as §2
Series [12] concerns Mus musculus. Kind of series: In vivo Protac activity at cereblon/cullin/BRD2 in tumor of human RS4:11 cells xenografted in SCID mouse assessed as reduction in BRD2 protein expression at 1 to 5 mg/kg, iv administered as single dose and measured at 1 to 6 hrs by Western blot analysis. Format: functional, organism-based. The gist of the method: as §4
Series [13] concerns MV4-11. Description: Induction of apoptosis in human MV4-11 cells after 24 to 48 hrs by Annexin V/propidium iodine-double staining-based flow cytometry. The format is functional, cell-based. The gist of the method:
as §5
On the technique in general: Flow cytometry measures light scatter and fluorescence of single cells or particles in a stream.

In series [14] the target is T1, Protein cereblon/Bromodomain-containing protein 3/Cullin-4A (Homo sapiens). Description: Protac activity at cereblon/cullin 4A/BRD3 in human RS4:11 cells assessed as BRD3 degradation at 0.5 nM after 3 hrs in presence of lenalidomide by Western blot analysis. Format: cell-based. The method in brief:
as §2

Series [15] can be described thus: Drug uptake in lungs of SCID mouse xenografted with human RS4:11 cells at 5 mg/kg, iv measured at 6 hrs by LC-MS/MS analysis. Format: ADME, organism-based, Lung. Conditions: in vivo, BLD = below limit of detection. The method in brief:
as §1

The test system of another series is MOLM-13. Kind of series: Induction of apoptosis in human MOLM13 cells at 1 nM after 24 hrs by Annexin V/propidium iodine-double staining-based flow cytometry relative to control. Format: functional. The method in brief:
as §5

Series [16] deals with RS4-11. Description: Induction of apoptosis in human RS4:11 cells at 0.3 to 10 nM after 24 hrs by Annexin V/propidium iodine-double staining-based flow cytometry relative to control. The format is functional. The method in brief: as §5
Series [17] concerns Mus musculus. Kind of series: In vivo Protac activity at cereblon/cullin/BRD4 in tumor of human RS4:11 cells xenografted in SCID mouse assessed as reduction in BRD4 protein expression at 1 to 5 mg/kg, iv administered as single dose and measured at 1 to 6 hrs post dose by Western blot analysis. The format is functional, organism-based. The method in brief: as §4
Series [18] concerns the target T3, Protein cereblon/Bromodomain-containing protein 2/Cullin-4A (Homo sapiens). Description: Protac activity at cereblon/cullin 4A/BRD2 in human RS4:11 cells assessed as BRD2 degradation at 0.5 nM after 3 hrs in presence of neddylation inhibitor MLN4924 by Western blot analysis. The format is cell-based. The method in brief: as §2
Series [19] relates to RS4-11. Description: Induction of apoptosis in human RS4:11 cells after 24 to 48 hrs by Annexin V/propidium iodine-double staining-based flow cytometry. Format: functional, cell-based. The method in brief: as §5
Series [20] deals with T2, Protein cereblon/Bromodomain-containing protein 4/Cullin-4A (Homo sapiens). Kind of series: Protac activity at cereblon/cullin 4A/BRD4 in human RS4:11 cells assessed as BRD4 degradation at 0.5 nM after 3 hrs in presence of proteasome inhibitor MG132 by Western blot analysis. Format: cell-based. The method in brief:
as §2

In series [21] the test system is MV4-11. Description: Antitumor activity against human MV4-11 cells xenografted in SCID mouse assessed tumor regression at 5 mg/kg, iv administered 3 times per week for 2 weeks. Format: functional, organism-based. The gist of the method:
as §3

Series [22] can be described thus: Drug uptake in intestine of SCID mouse xenografted with human RS4:11 cells at 5 mg/kg, iv measured at 6 hrs by LC-MS/MS analysis. The format is ADME, organism-based. The conditions noted are these: in vivo, BLD = below limit of detection. The gist of the method:
as §1

T1 sequence (Q13619 whole entry, looked up): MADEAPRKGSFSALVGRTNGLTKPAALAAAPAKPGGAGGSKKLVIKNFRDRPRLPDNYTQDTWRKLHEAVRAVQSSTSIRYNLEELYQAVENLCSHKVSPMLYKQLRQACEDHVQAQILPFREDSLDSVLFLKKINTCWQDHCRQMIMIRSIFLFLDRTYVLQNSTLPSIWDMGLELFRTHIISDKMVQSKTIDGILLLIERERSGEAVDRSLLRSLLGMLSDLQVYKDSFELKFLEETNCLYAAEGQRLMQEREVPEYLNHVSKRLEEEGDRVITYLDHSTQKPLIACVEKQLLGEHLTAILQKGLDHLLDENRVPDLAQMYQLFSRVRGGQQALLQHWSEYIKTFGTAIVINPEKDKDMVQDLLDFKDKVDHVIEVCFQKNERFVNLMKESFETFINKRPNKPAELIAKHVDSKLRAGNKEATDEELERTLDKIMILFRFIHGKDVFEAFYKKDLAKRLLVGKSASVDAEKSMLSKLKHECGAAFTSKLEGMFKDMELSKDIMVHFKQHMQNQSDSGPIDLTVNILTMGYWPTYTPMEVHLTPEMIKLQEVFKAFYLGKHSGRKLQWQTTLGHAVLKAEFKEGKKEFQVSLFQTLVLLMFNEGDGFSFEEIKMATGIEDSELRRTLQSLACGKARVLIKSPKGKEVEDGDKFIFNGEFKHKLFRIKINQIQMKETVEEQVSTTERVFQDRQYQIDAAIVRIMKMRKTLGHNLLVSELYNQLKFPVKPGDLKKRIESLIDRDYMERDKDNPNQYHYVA
T1 sequence (Q15059 whole entry, looked up): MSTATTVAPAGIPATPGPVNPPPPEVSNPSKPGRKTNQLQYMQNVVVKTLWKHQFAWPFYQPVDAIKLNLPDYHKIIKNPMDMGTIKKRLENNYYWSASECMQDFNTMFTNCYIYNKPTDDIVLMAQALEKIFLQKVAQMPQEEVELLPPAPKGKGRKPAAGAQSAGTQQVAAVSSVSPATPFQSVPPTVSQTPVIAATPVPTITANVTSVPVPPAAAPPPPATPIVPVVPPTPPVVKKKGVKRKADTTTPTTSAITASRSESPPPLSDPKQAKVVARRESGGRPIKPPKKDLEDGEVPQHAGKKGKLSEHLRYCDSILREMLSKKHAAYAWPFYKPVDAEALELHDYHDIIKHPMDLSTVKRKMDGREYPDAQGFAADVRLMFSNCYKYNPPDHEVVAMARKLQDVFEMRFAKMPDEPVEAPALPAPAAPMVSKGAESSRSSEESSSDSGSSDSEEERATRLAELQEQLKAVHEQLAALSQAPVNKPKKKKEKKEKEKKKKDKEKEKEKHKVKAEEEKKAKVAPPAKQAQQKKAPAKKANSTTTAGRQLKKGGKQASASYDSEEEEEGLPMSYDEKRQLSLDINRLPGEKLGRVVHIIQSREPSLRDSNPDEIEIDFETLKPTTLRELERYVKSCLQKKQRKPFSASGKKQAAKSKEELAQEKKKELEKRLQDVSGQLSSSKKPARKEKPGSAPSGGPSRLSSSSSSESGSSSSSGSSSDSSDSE
T1 sequence (Q96SW2 whole entry, looked up): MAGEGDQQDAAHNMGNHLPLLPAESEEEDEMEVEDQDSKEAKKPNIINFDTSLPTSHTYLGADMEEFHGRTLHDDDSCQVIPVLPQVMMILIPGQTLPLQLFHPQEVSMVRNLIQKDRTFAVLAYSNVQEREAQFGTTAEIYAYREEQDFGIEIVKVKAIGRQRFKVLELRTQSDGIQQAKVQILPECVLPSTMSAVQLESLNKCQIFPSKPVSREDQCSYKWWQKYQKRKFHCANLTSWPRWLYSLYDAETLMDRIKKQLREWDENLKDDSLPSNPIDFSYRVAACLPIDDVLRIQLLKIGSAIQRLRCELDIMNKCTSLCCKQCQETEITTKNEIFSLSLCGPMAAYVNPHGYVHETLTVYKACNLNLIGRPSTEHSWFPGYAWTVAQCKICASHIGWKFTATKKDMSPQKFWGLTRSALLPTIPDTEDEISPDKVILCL
T3 sequence (P25440 whole entry, looked up): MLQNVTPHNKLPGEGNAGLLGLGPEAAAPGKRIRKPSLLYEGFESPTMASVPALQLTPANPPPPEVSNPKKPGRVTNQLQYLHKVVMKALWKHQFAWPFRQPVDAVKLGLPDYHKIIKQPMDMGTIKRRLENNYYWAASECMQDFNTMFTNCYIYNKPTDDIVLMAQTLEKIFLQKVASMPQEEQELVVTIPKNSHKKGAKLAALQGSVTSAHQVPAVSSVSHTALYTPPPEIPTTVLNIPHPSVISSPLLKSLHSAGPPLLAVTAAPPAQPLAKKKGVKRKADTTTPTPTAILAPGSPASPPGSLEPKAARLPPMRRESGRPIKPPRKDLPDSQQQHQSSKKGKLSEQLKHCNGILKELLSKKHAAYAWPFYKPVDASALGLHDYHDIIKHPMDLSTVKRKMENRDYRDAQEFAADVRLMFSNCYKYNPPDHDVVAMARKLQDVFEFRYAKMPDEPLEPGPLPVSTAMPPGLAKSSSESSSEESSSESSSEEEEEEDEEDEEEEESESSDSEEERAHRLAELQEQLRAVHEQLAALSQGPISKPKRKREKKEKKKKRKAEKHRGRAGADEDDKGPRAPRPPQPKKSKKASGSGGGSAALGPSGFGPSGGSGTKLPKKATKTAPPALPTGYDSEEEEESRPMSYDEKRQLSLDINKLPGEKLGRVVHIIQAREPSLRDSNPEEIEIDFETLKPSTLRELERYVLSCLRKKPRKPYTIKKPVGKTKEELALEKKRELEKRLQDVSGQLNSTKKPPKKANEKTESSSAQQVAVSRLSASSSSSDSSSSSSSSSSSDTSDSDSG
T3 sequence (Q13619 whole entry, looked up): as the sequence (Q13619 whole entry, looked up) above
T3 sequence (Q96SW2 whole entry, looked up): as the sequence (Q96SW2 whole entry, looked up) above
Protein cereblon/Eukaryotic peptide chain release factor GTP-binding subunit ERF3A/Cullin-4A (Homo sapiens), sequence (P15170 whole entry, looked up): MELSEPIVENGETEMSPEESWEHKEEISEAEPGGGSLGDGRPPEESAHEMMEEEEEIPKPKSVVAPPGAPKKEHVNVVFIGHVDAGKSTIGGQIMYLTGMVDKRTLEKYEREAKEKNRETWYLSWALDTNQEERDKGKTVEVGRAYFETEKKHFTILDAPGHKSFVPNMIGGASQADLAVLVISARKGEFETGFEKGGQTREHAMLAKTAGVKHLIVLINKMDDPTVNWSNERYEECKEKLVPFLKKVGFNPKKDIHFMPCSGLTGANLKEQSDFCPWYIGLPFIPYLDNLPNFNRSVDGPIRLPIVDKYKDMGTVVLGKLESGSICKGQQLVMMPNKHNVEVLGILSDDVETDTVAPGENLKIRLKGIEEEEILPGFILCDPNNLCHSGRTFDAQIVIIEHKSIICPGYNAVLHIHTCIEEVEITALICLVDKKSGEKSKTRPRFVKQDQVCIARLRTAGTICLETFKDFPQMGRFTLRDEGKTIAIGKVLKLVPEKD
Protein cereblon/Eukaryotic peptide chain release factor GTP-binding subunit ERF3A/Cullin-4A (Homo sapiens), sequence (Q13619 whole entry, looked up): as the sequence (Q13619 whole entry, looked up) above
Protein cereblon/Eukaryotic peptide chain release factor GTP-binding subunit ERF3A/Cullin-4A (Homo sapiens), sequence (Q96SW2 whole entry, looked up): as the sequence (Q96SW2 whole entry, looked up) above

For the compound `Cc1nnc2n1Cc1sc(C#Cc3cnn(CCCC#Cc4cccc5c4CN(C4CCC(=O)NC4=O)C5=O)c3)c(Cc3ccccc3)c1OC2` (stereo not drawn), the Drug uptake entry in [1], in [15] and in series [22] was “Bld” throughout. Moreover, the result (with RS4-11 [2]; in series [4]; in series [5]; in series [6]; in the series on MV4-11 [8]; in the series on Mus musculus [9]) was Active. The outcome with Mus musculus [12], in the series with Mus musculus [17] and with MV4-11 [21] was Active. Further, the outcome in [3], in series [7], in series [11], in series [14], in series [18] and in series [20] was inactive. Also, the Activity in the series with RS4-11 [10] was more than 40%; in the series with MV4-11 [13], “Dose-dependent effect”; in the series with MOLM-13, more than 60%; with RS4-11 [16] it was 15 - 30%; in the series with RS4-11 [19] it was “Dose-dependent effect”.

The values above are taken from ChEMBL document CHEMBL4382197, “Discovery of QCA570 as an Exceptionally Potent and Efficacious Proteolysis Targeting Chimera (PROTAC) Degrader of the Bromodomain and Extra-Terminal (BET) Proteins Capable of Inducing Complete and Durable Tumor Regression” (J Med Chem, 2018).
